pIC50: −log10 of the molar value.
How the values were obtained:
[1] = target: Cyclin-dependent kinase 9 (Homo sapiens, UniProt P50750); test: Inhibition of CDK9 in human HeLa cells lysate pre incubated for 15 mins followed by ATP acyl phosphate probe addition and measured after 10 mins by LC-MS/MS analysis; format: subcellular
Procedure, shortened: (§1)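 KiNativ profiling in HeLa lysate (5 mg/mL total protein). Lysate incubated 15 min with inhibitor at 50, 10, 2, 0.8 or 0 μM. ATP or ADP acylphosphate probe then added (5 μM final) and reacted 10 min. Reaction stopped with urea and analysed by targeted MS, using up to four fragment ions per kinase peptide-probe conjugate. % inhibition taken against untreated lysate. Run in duplicate.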

[2] = target: Cyclin-dependent kinase 2 (Homo sapiens, UniProt P24941); test: Inhibition of CDK2 K1 site in human HeLa cells lysate pre incubated for 15 mins followed by ADP acyl phosphate probe addition and measured after 10 mins by LC-MS/MS analysis; format: subcellular; procedure, shortened: as §1
[3] = target: Serine/threonine-protein kinase Chk2 (Homo sapiens, UniProt O96017); test: Inhibition of CHK2 in human HeLa cells lysate pre incubated for 15 mins followed by ADP acyl phosphate probe addition and measured after 10 mins by LC-MS/MS analysis; format: subcellular
[4] = target: Cyclin-dependent kinase 13 (Homo sapiens, UniProt Q14004); test: Inhibition of CHED in human HeLa cells lysate at 50 uM pre incubated for 15 mins followed by ADP acyl phosphate probe addition and measured after 10 mins by LC-MS/MS analysis relative to control; format: subcellular; settings: time 25.0 min; procedure, shortened: as §1
Sequence of Cyclin-dependent kinase 13 (Q14004 whole entry, looked up): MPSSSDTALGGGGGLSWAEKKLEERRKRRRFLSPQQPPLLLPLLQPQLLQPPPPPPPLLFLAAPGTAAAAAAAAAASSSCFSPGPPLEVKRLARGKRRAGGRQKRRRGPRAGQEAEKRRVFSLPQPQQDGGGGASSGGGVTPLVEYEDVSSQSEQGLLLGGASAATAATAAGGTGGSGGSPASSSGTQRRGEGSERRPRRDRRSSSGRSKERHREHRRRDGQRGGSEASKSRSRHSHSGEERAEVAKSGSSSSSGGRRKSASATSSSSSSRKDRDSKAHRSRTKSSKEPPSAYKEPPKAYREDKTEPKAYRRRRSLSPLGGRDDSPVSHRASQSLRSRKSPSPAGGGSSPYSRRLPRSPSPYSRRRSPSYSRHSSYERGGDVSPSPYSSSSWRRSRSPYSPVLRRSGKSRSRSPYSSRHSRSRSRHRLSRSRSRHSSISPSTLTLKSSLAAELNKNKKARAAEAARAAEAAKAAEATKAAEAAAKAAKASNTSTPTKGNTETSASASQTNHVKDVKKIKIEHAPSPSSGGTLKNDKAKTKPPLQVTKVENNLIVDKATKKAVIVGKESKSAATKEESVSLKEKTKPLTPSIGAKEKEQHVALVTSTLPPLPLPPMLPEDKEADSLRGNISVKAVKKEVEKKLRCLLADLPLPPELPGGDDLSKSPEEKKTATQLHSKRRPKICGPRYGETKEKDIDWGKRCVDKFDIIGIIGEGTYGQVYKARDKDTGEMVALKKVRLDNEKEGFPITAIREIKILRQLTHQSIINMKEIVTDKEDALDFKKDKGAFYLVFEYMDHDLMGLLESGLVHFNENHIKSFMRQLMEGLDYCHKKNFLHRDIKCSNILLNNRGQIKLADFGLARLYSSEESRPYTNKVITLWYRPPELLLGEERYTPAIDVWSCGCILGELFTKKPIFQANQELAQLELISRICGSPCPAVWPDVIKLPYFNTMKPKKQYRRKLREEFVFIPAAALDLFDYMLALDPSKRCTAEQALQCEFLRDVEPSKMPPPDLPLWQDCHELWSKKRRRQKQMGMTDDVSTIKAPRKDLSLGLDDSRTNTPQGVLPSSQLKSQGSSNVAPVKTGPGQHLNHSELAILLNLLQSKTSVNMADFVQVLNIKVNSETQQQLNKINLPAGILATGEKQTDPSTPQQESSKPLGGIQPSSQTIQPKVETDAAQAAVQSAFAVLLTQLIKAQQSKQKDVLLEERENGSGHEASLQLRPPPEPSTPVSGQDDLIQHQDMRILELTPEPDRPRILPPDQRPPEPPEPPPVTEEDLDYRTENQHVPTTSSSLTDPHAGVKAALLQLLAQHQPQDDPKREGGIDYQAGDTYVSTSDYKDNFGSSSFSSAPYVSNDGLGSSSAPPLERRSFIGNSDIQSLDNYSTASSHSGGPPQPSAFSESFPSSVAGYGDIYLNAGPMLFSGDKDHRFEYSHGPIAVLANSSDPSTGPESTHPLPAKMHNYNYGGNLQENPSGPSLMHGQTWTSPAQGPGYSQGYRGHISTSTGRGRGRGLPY

[5] = target: T1, Phosphatidylinositol 5-phosphate 4-kinase type-2 alpha (Homo sapiens) (UniProt P48426); test: Inhibition of PIP5K2A LIP site in human HeLa cells lysate at 2 uM pre incubated for 15 mins followed by ADP acyl phosphate probe addition and measured after 10 mins by LC-MS/MS analysis relative to control; format: subcellular; settings: time 25.0 min
T1 sequence (whole entry): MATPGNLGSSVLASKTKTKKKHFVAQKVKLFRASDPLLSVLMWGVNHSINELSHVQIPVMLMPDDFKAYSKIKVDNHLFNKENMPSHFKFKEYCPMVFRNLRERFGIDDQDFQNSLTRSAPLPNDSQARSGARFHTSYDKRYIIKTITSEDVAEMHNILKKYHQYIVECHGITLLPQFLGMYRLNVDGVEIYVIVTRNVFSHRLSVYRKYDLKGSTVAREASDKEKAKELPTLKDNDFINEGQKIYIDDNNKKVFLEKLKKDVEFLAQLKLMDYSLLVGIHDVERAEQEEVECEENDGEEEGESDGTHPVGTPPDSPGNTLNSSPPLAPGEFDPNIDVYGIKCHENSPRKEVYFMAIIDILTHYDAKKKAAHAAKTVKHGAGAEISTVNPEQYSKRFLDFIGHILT

[6] = Inhibition of NEK6/7 in human HeLa cells lysate at 2 uM pre incubated for 15 mins followed by ADP acyl phosphate probe addition and measured after 10 mins by LC-MS/MS analysis relative to control; settings: 25 min, condition cancer
[7] = target: Serine/threonine-protein kinase ULK2 (Homo sapiens) (UniProt Q8IYT8); test: Inhibition of ULK2 in human HeLa cells lysate at 2 uM pre incubated for 15 mins followed by ADP acyl phosphate probe addition and measured after 10 mins by LC-MS/MS analysis relative to control; format: subcellular; settings: time 25.0 min
[8] = target: T2, Ribosomal protein S6 kinase alpha-1 (Homo sapiens, UniProt Q15418); test: Inhibition of RSK1 domain 2 in human HeLa cells lysate at 50 uM pre incubated for 15 mins followed by ATP acyl phosphate probe addition and measured after 10 mins by LC-MS/MS analysis relative to control; format: subcellular; settings: time 25.0 min
T2 sequence (Q15418 whole entry, the tested form may be a part): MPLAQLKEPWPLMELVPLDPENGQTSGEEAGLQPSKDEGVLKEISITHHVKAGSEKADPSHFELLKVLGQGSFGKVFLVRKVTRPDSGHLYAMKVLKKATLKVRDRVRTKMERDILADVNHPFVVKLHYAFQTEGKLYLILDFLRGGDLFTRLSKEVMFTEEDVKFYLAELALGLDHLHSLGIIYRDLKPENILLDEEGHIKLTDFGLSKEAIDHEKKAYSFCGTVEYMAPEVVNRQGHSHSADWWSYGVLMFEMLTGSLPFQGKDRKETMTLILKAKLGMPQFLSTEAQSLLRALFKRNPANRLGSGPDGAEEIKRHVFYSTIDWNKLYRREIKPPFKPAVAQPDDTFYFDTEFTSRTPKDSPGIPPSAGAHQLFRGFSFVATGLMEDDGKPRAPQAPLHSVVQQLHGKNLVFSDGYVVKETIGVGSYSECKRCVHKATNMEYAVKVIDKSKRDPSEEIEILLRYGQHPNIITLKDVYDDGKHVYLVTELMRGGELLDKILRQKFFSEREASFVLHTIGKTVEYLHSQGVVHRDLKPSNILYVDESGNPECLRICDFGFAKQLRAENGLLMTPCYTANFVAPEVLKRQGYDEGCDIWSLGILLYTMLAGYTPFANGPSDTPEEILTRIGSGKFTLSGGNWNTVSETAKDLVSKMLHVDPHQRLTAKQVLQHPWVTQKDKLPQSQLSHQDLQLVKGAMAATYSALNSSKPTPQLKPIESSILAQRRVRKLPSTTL

[9] = target: T2, Ribosomal protein S6 kinase alpha-1; test: Inhibition of RSK1 domain 2 in human HeLa cells lysate at 10 uM pre incubated for 15 mins followed by ATP acyl phosphate probe addition and measured after 10 mins by LC-MS/MS analysis relative to control; format: subcellular; settings: time 25.0 min
[10] = target: Serine/threonine-protein kinase ATR (Homo sapiens, UniProt Q13535); test: Inhibition of ATR in human HeLa cells lysate at 10 uM pre incubated for 15 mins followed by ATP acyl phosphate probe addition and measured after 10 mins by LC-MS/MS analysis relative to control; format: subcellular; settings: time 25.0 min
Sequence of Serine/threonine-protein kinase ATR (Q13535 whole entry, looked up, the tested form may be a part): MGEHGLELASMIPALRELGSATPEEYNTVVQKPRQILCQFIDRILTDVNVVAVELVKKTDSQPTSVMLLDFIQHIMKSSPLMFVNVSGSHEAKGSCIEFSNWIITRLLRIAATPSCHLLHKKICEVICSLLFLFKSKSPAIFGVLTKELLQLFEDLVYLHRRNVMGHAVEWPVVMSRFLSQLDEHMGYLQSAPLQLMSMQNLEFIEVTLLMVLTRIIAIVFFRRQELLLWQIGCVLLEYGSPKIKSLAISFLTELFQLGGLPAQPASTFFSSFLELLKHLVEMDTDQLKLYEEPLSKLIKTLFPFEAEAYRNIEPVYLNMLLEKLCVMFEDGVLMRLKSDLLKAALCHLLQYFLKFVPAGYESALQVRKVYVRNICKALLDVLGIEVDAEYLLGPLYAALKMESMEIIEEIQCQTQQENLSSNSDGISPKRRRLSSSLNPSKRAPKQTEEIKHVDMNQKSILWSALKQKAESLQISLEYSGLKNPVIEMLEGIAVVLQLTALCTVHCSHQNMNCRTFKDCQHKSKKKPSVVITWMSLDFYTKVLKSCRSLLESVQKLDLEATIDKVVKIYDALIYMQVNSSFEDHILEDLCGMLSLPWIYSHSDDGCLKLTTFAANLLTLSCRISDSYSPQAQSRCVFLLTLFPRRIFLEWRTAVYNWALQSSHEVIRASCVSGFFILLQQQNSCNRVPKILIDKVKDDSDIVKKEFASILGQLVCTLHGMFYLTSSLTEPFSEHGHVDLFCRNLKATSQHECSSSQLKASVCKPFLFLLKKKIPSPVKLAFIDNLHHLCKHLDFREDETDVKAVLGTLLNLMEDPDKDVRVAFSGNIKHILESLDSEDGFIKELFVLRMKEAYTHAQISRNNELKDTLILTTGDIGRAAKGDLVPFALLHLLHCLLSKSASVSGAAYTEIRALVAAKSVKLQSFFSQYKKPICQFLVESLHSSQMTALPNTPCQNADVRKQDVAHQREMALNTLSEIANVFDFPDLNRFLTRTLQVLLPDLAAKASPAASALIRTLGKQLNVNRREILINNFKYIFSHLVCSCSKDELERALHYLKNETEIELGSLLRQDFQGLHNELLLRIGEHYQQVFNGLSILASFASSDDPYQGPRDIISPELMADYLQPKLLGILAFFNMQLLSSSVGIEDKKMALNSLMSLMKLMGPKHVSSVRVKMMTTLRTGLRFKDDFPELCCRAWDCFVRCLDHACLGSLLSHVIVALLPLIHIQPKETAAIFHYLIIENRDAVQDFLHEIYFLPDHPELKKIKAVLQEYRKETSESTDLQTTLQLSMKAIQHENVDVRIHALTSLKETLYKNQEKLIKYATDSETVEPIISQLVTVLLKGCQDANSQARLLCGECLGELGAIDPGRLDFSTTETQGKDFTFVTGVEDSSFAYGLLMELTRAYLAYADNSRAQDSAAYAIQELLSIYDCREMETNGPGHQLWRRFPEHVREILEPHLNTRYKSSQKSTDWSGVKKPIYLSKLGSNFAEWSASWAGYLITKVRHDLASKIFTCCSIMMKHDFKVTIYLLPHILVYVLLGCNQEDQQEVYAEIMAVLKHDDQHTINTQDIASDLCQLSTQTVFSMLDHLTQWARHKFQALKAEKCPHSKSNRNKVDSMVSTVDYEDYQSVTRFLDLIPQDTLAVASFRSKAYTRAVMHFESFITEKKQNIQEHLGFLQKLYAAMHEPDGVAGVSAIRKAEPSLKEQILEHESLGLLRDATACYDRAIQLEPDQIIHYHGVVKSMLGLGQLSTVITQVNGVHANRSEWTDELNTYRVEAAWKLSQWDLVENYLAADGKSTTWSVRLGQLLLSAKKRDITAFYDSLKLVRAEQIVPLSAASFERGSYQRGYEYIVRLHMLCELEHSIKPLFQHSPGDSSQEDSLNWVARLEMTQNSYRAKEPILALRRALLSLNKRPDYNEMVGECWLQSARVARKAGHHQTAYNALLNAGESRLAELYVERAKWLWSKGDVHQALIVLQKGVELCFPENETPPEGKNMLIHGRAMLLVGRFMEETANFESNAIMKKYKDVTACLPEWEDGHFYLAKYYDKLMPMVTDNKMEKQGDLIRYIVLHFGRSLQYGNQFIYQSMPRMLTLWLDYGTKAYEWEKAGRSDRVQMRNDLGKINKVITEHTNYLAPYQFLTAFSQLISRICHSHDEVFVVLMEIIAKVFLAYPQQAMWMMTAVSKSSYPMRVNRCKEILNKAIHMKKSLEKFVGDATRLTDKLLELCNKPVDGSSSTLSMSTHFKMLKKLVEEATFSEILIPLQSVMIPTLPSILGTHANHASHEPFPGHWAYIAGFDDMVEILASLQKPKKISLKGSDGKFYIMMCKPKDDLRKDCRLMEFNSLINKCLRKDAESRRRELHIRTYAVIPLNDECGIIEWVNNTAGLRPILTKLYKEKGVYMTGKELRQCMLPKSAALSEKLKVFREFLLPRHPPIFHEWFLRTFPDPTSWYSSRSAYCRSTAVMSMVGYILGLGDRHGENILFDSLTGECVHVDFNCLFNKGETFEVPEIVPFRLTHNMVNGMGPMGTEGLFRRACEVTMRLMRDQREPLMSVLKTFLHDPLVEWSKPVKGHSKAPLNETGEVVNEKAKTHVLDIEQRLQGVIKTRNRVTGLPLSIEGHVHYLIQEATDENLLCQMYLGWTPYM
Procedure, shortened: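 KiNativ-type profiling in HeLa lysate (5 mg/mL total protein). Lysate preincubated 15 min with inhibitor at 50, 10, 2, 0.8 or 0 μM, then ATP or ADP acylphosphate probe added (5 μM final) for 10 min. Reaction stopped with urea and analysed by targeted MS, using up to four fragment ions per kinase peptide-probe conjugate. % inhibition calculated against untreated lysate. Duplicate reactions.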

[11] = target: Tyrosine-protein kinase CSK (Homo sapiens, UniProt P41240); test: Inhibition of CSK in human HeLa cells lysate at 10 uM pre incubated for 15 mins followed by ATP acyl phosphate probe addition and measured after 10 mins by LC-MS/MS analysis relative to control; format: subcellular; settings: time 25.0 min
[12] = target: T3, Serine/threonine-protein kinase Nek9 (Homo sapiens) (UniProt Q8TD19); test: Inhibition of NEK9 in human HeLa cells lysate at 10 uM pre incubated for 15 mins followed by ATP acyl phosphate probe addition and measured after 10 mins by LC-MS/MS analysis relative to control; format: subcellular; settings: time 25.0 min
T3 sequence (whole entry): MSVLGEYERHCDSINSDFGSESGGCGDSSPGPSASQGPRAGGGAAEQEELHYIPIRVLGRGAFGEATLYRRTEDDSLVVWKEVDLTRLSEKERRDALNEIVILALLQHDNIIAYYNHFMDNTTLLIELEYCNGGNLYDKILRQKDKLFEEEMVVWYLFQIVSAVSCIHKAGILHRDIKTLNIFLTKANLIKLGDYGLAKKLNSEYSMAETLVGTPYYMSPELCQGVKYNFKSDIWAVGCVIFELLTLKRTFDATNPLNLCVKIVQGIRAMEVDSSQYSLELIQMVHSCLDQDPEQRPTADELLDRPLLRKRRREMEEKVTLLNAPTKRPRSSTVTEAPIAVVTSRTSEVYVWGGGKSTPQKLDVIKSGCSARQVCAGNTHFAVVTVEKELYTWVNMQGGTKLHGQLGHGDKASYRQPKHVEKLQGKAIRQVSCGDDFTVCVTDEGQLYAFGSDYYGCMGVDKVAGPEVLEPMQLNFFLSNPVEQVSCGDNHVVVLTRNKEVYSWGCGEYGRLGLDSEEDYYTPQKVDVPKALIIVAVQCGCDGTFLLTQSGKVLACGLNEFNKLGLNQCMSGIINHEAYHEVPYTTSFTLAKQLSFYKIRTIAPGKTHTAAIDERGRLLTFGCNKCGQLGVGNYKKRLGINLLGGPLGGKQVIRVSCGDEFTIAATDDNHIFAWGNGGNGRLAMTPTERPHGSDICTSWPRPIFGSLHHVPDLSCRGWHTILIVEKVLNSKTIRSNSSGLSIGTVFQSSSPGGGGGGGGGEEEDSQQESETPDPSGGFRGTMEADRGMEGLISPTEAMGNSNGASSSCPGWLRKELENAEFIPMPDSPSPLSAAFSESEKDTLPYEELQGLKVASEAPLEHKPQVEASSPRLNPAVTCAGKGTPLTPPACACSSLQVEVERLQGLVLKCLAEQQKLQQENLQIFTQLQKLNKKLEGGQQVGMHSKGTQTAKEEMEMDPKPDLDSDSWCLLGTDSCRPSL

**Q.** With `CCOc1cc(N2CCC(O)CC2)ccc1Nc1ncc2c(n1)N(C)c1ccccc1C(=O)N2C` as the compound, how does the pIC50 [1] read?
**A.** Its pIC50 is < 4.30.

**Q.** And the pIC50 [2]?
**A.** Its pIC50 is < 4.30.

**Q.** What about the pIC50 [3] of the same compound?
**A.** Its pIC50 is < 4.30.

**Q.** And the inhibition [4]?
**A.** Its inhibition is 12%.

**Q.** What about the inhibition [5] of the same compound?
**A.** Its inhibition is 5.5%.

**Q.** What about the inhibition at 2 µM [6] of the same compound?
**A.** Its inhibition at 2 µM is 6.4%.

**Q.** What about the inhibition [7] of the same compound?
**A.** Its inhibition is 7.3%.

**Q.** What about the inhibition [8] of the same compound?
**A.** Its inhibition is 73.1%.

**Q.** What about the inhibition [9] of the same compound?
**A.** The inhibition was 20.9%.

**Q.** What about the inhibition [10] of the same compound?
**A.** The inhibition was 6.7%.

**Q.** What about the inhibition [11] of the same compound?
**A.** The inhibition was -3.4%.

**Q.** What about the inhibition [12] of the same compound?
**A.** Its inhibition is -7.3%.

Reference: ChEMBL document CHEMBL5661979, “Pharmacological inhibition of BMK1 suppresses tumor growth through promyelocytic leukemia protein” (Cancer Cell, 2010)
